An excerpt weighted towards active compounds, which were near 3.5% of everything screened.
RGS4 inh: human RGS4 inhibition; P49798; HEK293 M3R/RGS4 inducible, Fluo-4 calcium flux; stronger effect = higher value; triggered by carbachol at its EC20; B-score at 10 µM; actives 0.45% (n = 310,000);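 active = B-score, a plate-corrected calcium signal, over three deviations above library mean, with baseline fluorescence within five deviations of library mean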;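 note: RGS4 expression induced by doxycycline in cells with stable M3 receptor; B-score is computed from the integrated fluorescence ratio over baseline after carbachol; higher B-score means a larger calcium signal and so more RGS4 inhibition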
Target sequence (P49798 whole entry, looked up): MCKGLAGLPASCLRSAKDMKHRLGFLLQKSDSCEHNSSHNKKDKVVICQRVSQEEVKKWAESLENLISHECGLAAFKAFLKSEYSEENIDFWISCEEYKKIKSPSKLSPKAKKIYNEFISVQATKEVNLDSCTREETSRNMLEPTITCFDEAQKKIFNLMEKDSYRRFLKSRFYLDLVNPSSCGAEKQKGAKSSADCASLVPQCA
MrgX1 ag: activates human MrgX1 receptor signaling. B-score at 10 µM. AID 588627. Q96LB2. actives 0.44% (n = 310,000). MrgX1-HEK293 cells, Fluo-4 calcium fluorescence, agonist mode; stronger effect = higher value;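 active = calcium response B-score plate-corrected fluorescence ratio at least 3 library SD, with starting fluorescence B-score inside 5 SD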
Target sequence (Q96LB2 whole entry, looked up): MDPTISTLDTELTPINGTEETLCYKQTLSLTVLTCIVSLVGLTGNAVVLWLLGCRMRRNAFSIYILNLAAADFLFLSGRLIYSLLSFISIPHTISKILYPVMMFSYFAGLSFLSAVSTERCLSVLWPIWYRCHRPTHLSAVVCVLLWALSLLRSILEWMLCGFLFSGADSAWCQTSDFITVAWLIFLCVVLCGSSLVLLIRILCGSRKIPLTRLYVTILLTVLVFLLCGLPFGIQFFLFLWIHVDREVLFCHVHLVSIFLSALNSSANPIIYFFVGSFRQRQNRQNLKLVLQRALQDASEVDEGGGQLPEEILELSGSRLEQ
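Test system: HEK293 cells stably expressing human MrgX1 receptor; Input: fifteen thousand cells per well; Dosing: compound delivered in addition one of three; Schedule: overnight seeding, then 1 h dark dye loading; Technique: Fluo-4 NW calcium fluorescence; Measure: B-scored fluorescence response ratio; Controls: positive and negative controls per plate.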
RGS4 act: potentiators or activators of RGS4 | HEK293 M3R/inducible RGS4, carbachol calcium flux Fluo4; stronger effect = lower value | B-score at 10 µM | actives 0.92% (n = 310,000);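 active = B-score of the integrated calcium signal more than 4 SD below the library mean, with starting fluorescence not abnormally high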;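 note: negative B-score means reduced calcium response which marks RGS4 activation or potentiation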
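Reagent: ECmax carbachol challenge; Test system: M3R-expressing HEK293 line, RGS4 induced by doxycycline; Schedule: overnight RGS4 induction, 30 min dye load 37 °C, 20 min compound RT; Detection: calcium dye Fluo4 fluorescence; Read-out: Agonist-evoked peak-minus-minimum fluorescence over baseline, integrated ratio, B score.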
MrgX1 antagonist: blocks BAM8-22 activation of human MrgX1 receptor; Q96LB2; MRGX1-HEK293 calcium flux, Fluo-4, BAM8-22 antagonism; stronger effect = lower value; B-score at 10 µM; actives 1.3% (n = 310,000);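 active = calcium-response B-score plate-corrected more than 3 library SD below zero, starting fluorescence within 5 deviations, no agonist response on first addition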;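 note: peak minus trough fluorescence over baseline after final BAM8-22 challenge near maximal dose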
MrgX1 PAM: allosterically activates human MrgX1 receptor signaling; Q96LB2; MrgX1-HEK293, Fluo-4 calcium flux, FDSS; stronger effect = higher value; actives 0.63% (n = 310,000); B-score at 10 µM;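 active = plate-corrected calcium response at least 3 library SD above typical, normal starting fluorescence, not activating the receptor alone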;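 note: compound read alongside a low EC10 to EC30 dose of BAM8-22 agonist; peak minus trough fluorescence over baseline measured at the second addition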
Numbers without * were called inactive.

`CCCCc1cc(=O)oc2cc(C)cc(OCC(=O)NCc3ccncc3)c12` gave RGS4 inh inactive, MrgX1 ag inactive, RGS4 act inactive, MrgX1 antagonist inactive and MrgX1 PAM 7.2*.
`O=C(N/N=C/C=C/c1ccco1)C(O)c1ccccc1` (configuration not stated) gave RGS4 inh inactive, MrgX1 ag inactive, RGS4 act inactive, MrgX1 antagonist inactive and MrgX1 PAM inactive.
Screening O=C1NC(=S)S/C1=C\c1coc2ccccc2c1=O returned RGS4 inh inactive, MrgX1 ag inactive, RGS4 act inactive, MrgX1 antagonist inactive and MrgX1 PAM 7.6*.
Cc1c(NC(=O)C2CCCN(S(=O)(=O)c3cnc[nH]3)C2)c(=O)n(-c2ccccc2)n1C (configuration not stated) was read as RGS4 inh inactive, MrgX1 ag inactive, RGS4 act inactive, MrgX1 antagonist -7.3* and MrgX1 PAM inactive.
COc1cc(/C=N/Nc2ccc(C(F)(F)F)cn2)ccc1O was read as RGS4 inh inactive, MrgX1 ag inactive, RGS4 act inactive, MrgX1 antagonist inactive and MrgX1 PAM 7.5*.
O=S(=O)(c1ccc(Br)cc1)N1CCCN(Cc2cccc(F)c2)CC1 was read as RGS4 inh inactive, MrgX1 ag inactive, RGS4 act -8.3*, MrgX1 antagonist inactive and MrgX1 PAM inactive.
`NS(=O)(=O)c1ccc(CCNCc2cc(Cl)ccc2OCc2ccccc2)cc1` gave RGS4 inh inactive, MrgX1 ag inactive, RGS4 act inactive, MrgX1 antagonist -7.2* and MrgX1 PAM inactive.
For O=C(O/N=C1/CCSc2ccccc21)c1ccccc1 the results were RGS4 inh inactive, MrgX1 ag inactive, RGS4 act inactive, MrgX1 antagonist inactive and MrgX1 PAM 8.9*.
Screening O=c1cc(N2CCCCC2)c(-c2ccccc2)nn1Cc1ccc(Cl)cc1Cl returned RGS4 inh inactive, MrgX1 ag inactive, RGS4 act -8.7*, MrgX1 antagonist inactive and MrgX1 PAM inactive.
Screening CC(OC(=O)c1cc(Br)ccc1O)C(=O)Nc1ccc(S(=O)(=O)N2CCCC2)cc1 (configuration not stated) returned RGS4 inh inactive, MrgX1 ag inactive, RGS4 act inactive, MrgX1 antagonist inactive and MrgX1 PAM inactive.
Screening CC(C)(C)S(=O)(=O)c1cnc(N2CCOCC2)nc1N returned RGS4 inh inactive, MrgX1 ag inactive, RGS4 act inactive, MrgX1 antagonist inactive and MrgX1 PAM inactive.
`CCOc1ccc(NC(=O)CN(C)C(=O)CC(NC(=O)c2ccccc2)c2ccccc2)cc1OCC` (configuration not stated) gave RGS4 inh inactive, MrgX1 ag 36*, RGS4 act inactive, MrgX1 antagonist inactive and MrgX1 PAM inactive.
For O=C1c2cccc3c([N+](=O)[O-])ccc(c23)C(=O)N1c1ccc(Cl)cn1 the results were RGS4 inh inactive, MrgX1 ag inactive, RGS4 act inactive, MrgX1 antagonist inactive and MrgX1 PAM inactive.
`CCCN(CC(=O)Nc1ccccc1OC)C(=O)c1cccc(S(=O)(=O)Nc2ccc(OC)cc2)c1` gave RGS4 inh inactive, MrgX1 ag inactive, RGS4 act inactive, MrgX1 antagonist inactive and MrgX1 PAM inactive.
`CCOC(=O)c1ccc(NC(=O)COc2ccc(CNC3CCCCC3)cc2OC)cc1` gave RGS4 inh inactive, MrgX1 ag inactive, RGS4 act -7.5*, MrgX1 antagonist inactive and MrgX1 PAM inactive.
For CCN(c1cccc(C)c1)S(=O)(=O)c1cn(CC(=O)OC)c2ccc([N+](=O)[O-])cc12 the results were RGS4 inh inactive, MrgX1 ag inactive, RGS4 act inactive, MrgX1 antagonist inactive and MrgX1 PAM inactive.
Screening N#C/C(=C(/O)c1ccc(F)cc1)c1nc2ccccc2s1 returned RGS4 inh inactive, MrgX1 ag 29*, RGS4 act inactive, MrgX1 antagonist inactive and MrgX1 PAM inactive.
Cc1ccc(C(C)C)c(OCc2nn(CC(=O)c3ccc(OC(F)F)cc3)c3[n+]2CCCCC3)c1 was read as RGS4 inh inactive, MrgX1 ag inactive, RGS4 act inactive, MrgX1 antagonist -5.5* and MrgX1 PAM inactive.
Cc1c(-c2ccc(Cl)cc2Cl)nc2ccccc2c1C(=O)NCCN1CCOCC1 was read as RGS4 inh inactive, MrgX1 ag inactive, RGS4 act inactive, MrgX1 antagonist inactive and MrgX1 PAM inactive.
Screening COc1ccccc1-c1cnn2c(NCCc3ccccc3)cc(C)nc12 returned RGS4 inh inactive, MrgX1 ag inactive, RGS4 act -7.4*, MrgX1 antagonist inactive and MrgX1 PAM inactive.
COc1ccc(N2CCN(C(=O)COC(=O)CNC(=O)c3ccccc3)CC2)cc1 was read as RGS4 inh inactive, MrgX1 ag inactive, RGS4 act inactive, MrgX1 antagonist inactive and MrgX1 PAM inactive.
`Cc1[nH]c2c(C)cccc2c(=O)c1CN1CCCCCC1` gave RGS4 inh inactive, MrgX1 ag inactive, RGS4 act inactive, MrgX1 antagonist inactive and MrgX1 PAM inactive.
Screening CC1CCCN(C(=O)CSc2ncccn2)C1 (configuration not stated) returned RGS4 inh inactive, MrgX1 ag inactive, RGS4 act inactive, MrgX1 antagonist inactive and MrgX1 PAM inactive.
Cc1cccc(-c2nnc(-c3cccc(NC(=O)Cc4cccs4)c3)o2)c1 was read as RGS4 inh inactive, MrgX1 ag inactive, RGS4 act -7.4*, MrgX1 antagonist inactive and MrgX1 PAM inactive.
Screening O=C(/C=C/c1ccco1)NC(=S)Nc1ccccn1 returned RGS4 inh inactive, MrgX1 ag inactive, RGS4 act inactive, MrgX1 antagonist inactive and MrgX1 PAM 18*.
For CCS(=O)(=O)C1=NSC2=NC(=O)/C(=C\c3ccc(OS(=O)(=O)c4ccccc4)c(OC)c3)C(=N)N21 the results were RGS4 inh inactive, MrgX1 ag inactive, RGS4 act inactive, MrgX1 antagonist inactive and MrgX1 PAM 33*.
`CCCCC1S/C(=N/N=C/c2ccc(OC)cc2)N(Cc2ccc(OC)cc2)C1=O` (configuration not stated) gave RGS4 inh inactive, MrgX1 ag inactive, RGS4 act inactive, MrgX1 antagonist -5.3* and MrgX1 PAM inactive.
`Cc1cc2ncn(S(=O)(=O)c3ccc(F)cc3)c2cc1C` gave RGS4 inh inactive, MrgX1 ag inactive, RGS4 act inactive, MrgX1 antagonist inactive and MrgX1 PAM inactive.
`O=C(Nc1ccc(S(=O)(=O)N2CCOCC2)cc1)c1ccc(Cl)cc1Cl` gave RGS4 inh inactive, MrgX1 ag inactive, RGS4 act inactive, MrgX1 antagonist inactive and MrgX1 PAM inactive.
For Cc1nc2c(c(C)nn2-c2ccccc2)c(C)c1CCC(=O)Nc1ccc(CN2CCCC2)cc1 the results were RGS4 inh inactive, MrgX1 ag inactive, RGS4 act inactive, MrgX1 antagonist inactive and MrgX1 PAM 12*.
`Cc1ccc(C)c(-c2cc(C(=O)Nc3cccnc3)c3ccccc3n2)c1` gave RGS4 inh inactive, MrgX1 ag inactive, RGS4 act -7.6*, MrgX1 antagonist inactive and MrgX1 PAM inactive.

High-throughput results from PubChem.
